Measurements from ChEMBL document CHEMBL4196186, “Absolute Configurations and Bioactivities of Guaiane-Type Sesquiterpenoids Isolated from Pogostemon cablin” (J Nat Prod, 2018).
Converted amounts (≈) assume the structure as drawn. The source made the active and inactive calls. The rule behind the calls is not given here.

How the values were obtained:
Escherichia coli = test: Antibacterial activity against Escherichia coli ATCC 25922 after 24 hrs by double dilution method; assay type: functional, organism-based
[1] = Cytotoxicity against human […] cells after 48 hrs by MTT assay; assay type: functional, cell-based
Thoracic aorta [2] = test: Vasorelaxant activity in Sprague-Dawley rat thoracic aortic ring assessed as inhibition of KCl-induced contraction at 50 uM; assay type: functional, tissue-based
In short: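 Rat aortic rings contracted with KCl; relaxation measured with test agent at a single concentration of 50 μM. Methoxyverapamil and phentolamine mesylate were the positive controls.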

Staphylococcus aureus [3] = test: Antibacterial activity against methicillin-resistant Staphylococcus aureus ATCC 43300 after 24 hrs by double dilution method; assay type: functional, organism-based
Staphylococcus aureus [4] = test: Antibacterial activity against Staphylococcus aureus ATCC 25923 after 24 hrs by double dilution method; assay type: functional, organism-based
MCF7 = test: Cytotoxicity against human MCF7 cells after 48 hrs by MTT assay; assay type: functional, cell-based; conditions: MCF7, 48 h
A549 = test: Cytotoxicity against human A549 cells after 48 hrs by MTT assay; assay type: functional, cell-based; conditions: A549, 48 h
SGC-7901 = test: Cytotoxicity against human SGC7901 cells after 48 hrs by MTT assay; assay type: functional, cell-based; conditions: SGC-7901, 48 h
PC-12 [5] = test: Neuroprotective activity against glutamate-induced cell damage in rat PC12 cells assessed as cell viability at 50 uM pretreated followed by glutamate challenge and measured after 24 hrs by MTT assay (reference value: 49.14 +/- 3.15%); assay type: functional; conditions: read-out: Activity
Thoracic aorta [6] = test: Vasorelaxant activity in Sprague-Dawley rat thoracic aortic ring assessed as inhibition of phenylephrine-induced contraction; assay type: functional, tissue-based
In short: (§1)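 Rat aortic rings precontracted with phenylephrine (PHE) or KCl; relaxation measured over a range of concentrations and EC50 derived. Positive controls were phentolamine mesylate and methoxyverapamil.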

Thoracic aorta [7] = test: Vasorelaxant activity in Sprague-Dawley rat thoracic aortic ring assessed as inhibition of KCl-induced contraction; assay type: functional, tissue-based; in short: as §1
Candida albicans = test: Antifungal activity against Candida albicans CMCC 98001 after 24 hrs by double dilution method; assay type: functional; conditions: CMCC 98001, 24 h
PC-12 [8] = test: Neuroprotective activity against glutamate-induced cell damage in rat PC12 cells assessed as increase in cell viability at 10 uM pretreated followed by glutamate challenge and measured after 24 hrs by MTT assay; assay type: functional, cell-based

Structure (SMILES)	Activity (Escherichia coli)	IC50 [1]	inhibition (Thoracic aorta [2])	Activity (Staphylococcus aureus [3])	Activity (Staphylococcus aureus [4])	IC50 (MCF7)	IC50 (A549)	IC50 (SGC-7901)	viability at 50 µM (PC-12 [5])	EC50 (Thoracic aorta [6])	inhibition (Thoracic aorta [6])	inhibition (Thoracic aorta [7])	MIC (Candida albicans)	Activity (PC-12 [8])	EC50 (Thoracic aorta [7])
C=C(C)[C@@H]1CCC(C)=C2C(=O)C=C(C)[C@@H]2C1	inactive	> 50 µM	inactive	inactive	inactive	> 50 µM	> 50 µM	> 50 µM	–	–	–	–	–	–	–
C=C(C)[C@@H]1CC[C@H](C)[C@@H](CCC(C)=O)C(=O)C1	inactive	> 50 µM	inactive	inactive	inactive	> 50 µM	> 50 µM	> 50 µM	75.7%	–	–	–	–	–	–
C=C(C)[C@@H]1CC[C@@](C)(O)C2=C[C@@H](O)[C@H](C)[C@@H]2C1	inactive	> 50 µM	inactive	inactive	inactive	> 50 µM	> 50 µM	> 50 µM	–	–	–	–	–	–	–
C=C(C)[C@@H]1CCC(=C)[C@]2(O)[C@@H](O)C[C@H](C)[C@@H]2C1	inactive	> 50 µM	–	inactive	inactive	> 50 µM	> 50 µM	> 50 µM	–	5.4 µM	Dose-dependent effect	Dose-dependent effect	500 µM (≈ 118 µg/mL)	–	–
COCCOC(=O)C1=C(C)NC(C)=C(C(=O)OC(C)C)C1c1cccc([N+](=O)[O-])c1 (centres undefined)	–	–	–	–	–	–	–	–	–	–	–	–	–	Active	–
C=C(C)[C@@H]1C[C@@H](O)C(=C)C2=CC[C@H](C)[C@@H]2C1	inactive	> 50 µM	inactive	inactive	inactive	> 50 µM	> 50 µM	> 50 µM	–	–	–	–	–	–	–
C=C(C)[C@@H]1CC[C@H](C)[C@@]23O[C@]2(C1)[C@@H](C)C[C@H]3O	inactive	> 50 µM	–	inactive	inactive	> 50 µM	> 50 µM	> 50 µM	–	1.6 µM	Dose-dependent effect	Dose-dependent effect	300 µM (≈ 70.9 µg/mL)	–	24.2 µM
C=C(C)[C@@H]1CC[C@H](C)[C@]23CC[C@](C)(O)[C@@]2(C1)O3	inactive	> 50 µM	inactive	inactive	inactive	> 50 µM	> 50 µM	> 50 µM	65.5%	–	–	–	–	–	–
C=C(C)[C@@H]1CC[C@](C)(O)[C@@H]2CC[C@H](C)[C@]2(O)C1	inactive	> 50 µM	inactive	inactive	inactive	> 50 µM	> 50 µM	> 50 µM	66.1%	–	–	–	–	–	–
C=C(C)[C@@H]1CC[C@H](C)[C@H](CCC(C)=O)C(=O)C1	inactive	> 50 µM	–	inactive	inactive	> 50 µM	> 50 µM	> 50 µM	78.7%	–	–	Active	–	–	–
